From ChEMBL document CHEMBL1671867, “Novel polymyxin derivatives carrying only three positive charges are effective antibacterial agents” (Antimicrob Agents Chemother, 2008)
In brackets after ≈: the same amount, converted by molar mass. Values belong to the molecule of their own block, whether it stands above or below them. Bridge positions count the residues as written; N and C are the ends. Square brackets hold non-standard residues; d marks the D form. Peptide text beside a SMILES is read from it. * marks the point of attachment. Octanoyl = CCCCCCCC(=O)*; Dab = NCC[C@H](N)C(=O)O; Abu = CC[C@H](N)C(=O)O

What was measured:
V79 = assay: Cytotoxicity against chinese hamster V79 cells at […] to 128 ug/ml after 24 hrs; format: cell-based, Cricetulus griseus; settings: v79, 24 h
[1] = Inhibition of [3H]gentamicin binding to brush border membrane of renal cortex
Procedure, shortened: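 Brush border membrane vesicles prepared from male albino rat renal cortex by Mg2+-EGTA precipitation. Incubated with 20 μM [3H]gentamicin in 10 mM HEPES pH 7.5 with 300 mM mannitol, with or without compound, 60 min at 4°C. Then filtered, washed, and bound radioactivity counted by scintillation. IC50 fitted with the Hill equation.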

Klebsiella pneumoniae [2] = assay: Antibacterial activity against Klebsiella pneumoniae by Etest method in presence of 4 ug/ml NAB7064; format: functional
Escherichia coli [3] = assay: Antibacterial activity against Escherichia coli IH3080 by Etest method; format: functional
Procedure, shortened: (§1)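 E-strip MIC on Mueller-Hinton agar without added peptide; inoculum per manufacturer, matching CLSI M2-A9.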

Klebsiella oxytoca [4] = assay: Antibacterial activity against Klebsiella oxytoca ATCC 13182 by Etest method in presence of 4 ug/ml NAB7065; format: functional
Pseudomonas aeruginosa [5] = assay: (§2) Antibacterial activity against Pseudomonas aeruginosa ATCC 27853by Etest method in presence of […] NAB739; format: functional
Pseudomonas aeruginosa [6] = assay: Antibacterial activity against Pseudomonas aeruginosa ATCC 27853 by Etest method in presence of 4 ug/ml NAB7075; format: functional
Escherichia coli [7] = assay: Antibacterial activity against Escherichia coli IH3080 by Etest method in presence of 1 ug/ml NAB7061; format: functional
Escherichia coli [8] = assay: Antibacterial activity against Escherichia coli IH3080 by Etest method in presence of NAB7061; format: functional
Serratia marcescens = assay: Antibacterial activity against Serratia marcescens ATCC 8100 by Etest method in presence of 4 ug/ml NAB7072; format: functional
Citrobacter freundii = assay: Antibacterial activity against Citrobacter freundii ATCC 8090 by Etest method in presence of 4 ug/ml NAB7069; format: functional
Pseudomonas aeruginosa [9] = assay: Antibacterial activity against Pseudomonas aeruginosa ATCC 27853by Etest method; format: functional
Procedure, shortened: (§3)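 MICs of the antibiotic taken from E-strips on Mueller-Hinton agar, run both with and without peptide. […] Inoculum was prepared per the strip manufacturer, matching CLSI M2-A9.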

Acinetobacter baumannii [10] = assay: Antibacterial activity against Acinetobacter baumannii F264 by Etest method in presence of 1 ug/ml NAB739; format: functional
Klebsiella pneumoniae [11] = assay: Antibacterial activity against Klebsiella pneumoniae ATCC 13883 by Etest method; format: functional; procedure, shortened: as §3
Klebsiella pneumoniae [12] = assay: Antibacterial activity against Klebsiella pneumoniae ATCC 13883 by Etest method in presence of 2 ug/ml NAB7061; format: functional; procedure, shortened: as §3
Proteus vulgaris = assay: Antibacterial activity against Proteus vulgaris ATCC 13315 by Etest method in presence of 4 ug/ml NAB7074; format: functional
Enterobacter cloacae [13] = assay: Antibacterial activity against Enterobacter cloacae ATCC 23355 by Etest method; format: functional; procedure, shortened: as §1
Klebsiella pneumoniae [14] = assay: Antibacterial activity against Klebsiella pneumoniae CCUG45421 by Etest method in presence of 4 ug/ml NAB7063; format: functional
Enterobacter cloacae [15] = assay: Antibacterial activity against Enterobacter cloacae ATCC 23355 […] by Etest method in presence of 2 ug/ml NAB7062; format: functional
Acinetobacter baumannii [16] = assay: Antibacterial activity against Acinetobacter baumannii ATCC 19606 by Etest method in presence of 1 ug/ml NAB739; format: functional
Enterobacter cloacae [17] = assay: Antibacterial activity against Enterobacter cloacae ATCC 23355 […] by Etest method in presence of NAB7061; format: functional
Klebsiella oxytoca [18] = assay: Antibacterial activity against Klebsiella oxytoca CCUG51683 by Etest method in presence of 4 ug/ml NAB7066; format: functional
Acinetobacter baumannii [19] = assay: (§4) Antibacterial activity against Acinetobacter baumannii F264 by Etest method in presence of […] NAB739; format: functional
Escherichia coli [20] = assay: Antibacterial activity against Escherichia coli ATCC 25992 by Etest method; format: functional; procedure, shortened: as §1
Acinetobacter baumannii [21] = assay: Antibacterial activity against Acinetobacter baumannii ATCC 19606 by Etest method in presence of 0.5 ug/ml NAB739; format: functional
Escherichia coli [22] = assay: Antibacterial activity against Escherichia coli ATCC […] by Etest method in presence of 1 ug/ml NAB7061; format: functional
Escherichia coli [23] = assay: Antibacterial activity against Escherichia coli by Etest method in presence of 4 ug/ml NAB7061; format: functional
Klebsiella pneumoniae [24] = assay: Antibacterial activity against Klebsiella pneumoniae ATCC 13883 by Etest method in presence of 4 ug/ml NAB7061; format: functional; procedure, shortened: as §3
Escherichia coli [25] = assay: Antibacterial activity against Escherichia coli ATCC […] by Etest method in presence of 4 ug/ml NAB7064; format: functional
Escherichia coli [26] = assay: Antibacterial activity against Escherichia coli IH3080 by Etest method in presence of 2 ug/ml NAB7062; format: functional
Acinetobacter baumannii [27] = assay: Antibacterial activity against Acinetobacter baumannii F264 by Etest method in presence of 0.5 ug/ml NAB739; format: functional
Enterobacter cloacae [28] = assay: Antibacterial activity against Enterobacter cloacae ATCC 23355 […] by Etest method in presence of 4 ug/ml NAB7064; format: functional
Pseudomonas aeruginosa [29] = assay: Antibacterial activity against Pseudomonas aeruginosa ATCC 27853by Etest method in presence of 2 ug/ml NAB739; format: functional
Escherichia coli [30] = assay: Antibacterial activity against Escherichia coli ATCC […] by Etest method in presence of 2 ug/ml NAB7062; format: functional
Escherichia coli [31] = assay: Antibacterial activity against Escherichia coli IH3080 by Etest method in presence of 4 ug/ml NAB7064; format: functional
Acinetobacter baumannii [32] = assay: Antibacterial activity against Acinetobacter baumannii ATCC 19606 by Etest method; format: functional
Klebsiella pneumoniae [33] = assay: Antibacterial activity against Klebsiella pneumoniae ATCC 13883 by Etest method in presence of NAB7061; format: functional; procedure, shortened: as §3
Acinetobacter baumannii [34] = assay: as §4; format: functional; remark: listed apart in the source
Proteus mirabilis = assay: Antibacterial activity against Proteus mirabilis ATCC 29906 by Etest method in presence of 4 ug/ml NAB7073; format: functional
Acinetobacter baumannii [35] = assay: Antibacterial activity against Acinetobacter baumannii ATCC 19606 by Etest method in presence of 4 ug/ml NAB7070; format: functional
Enterobacter cloacae [36] = assay: Antibacterial activity against Enterobacter cloacae by Etest method in presence of 4 ug/ml NAB7068; format: functional
Klebsiella pneumoniae [37] = assay: Antibacterial activity against Klebsiella pneumoniae ATCC 13883 by Etest method in presence of 1 ug/ml NAB7061; format: functional; procedure, shortened: as §3
Acinetobacter baumannii [38] = assay: (§5) Antibacterial activity against Acinetobacter baumannii ATCC 19606 by Etest method in presence of […] NAB739; format: functional
Pseudomonas aeruginosa [39] = assay: Antibacterial activity against Pseudomonas aeruginosa ATCC 27853by Etest method in presence of 0.5 ug/ml NAB739; format: functional; procedure, shortened: as §3
Escherichia coli [40] = assay: Antibacterial activity against Escherichia coli NCTC13353 by Etest method in presence of 4 ug/ml NAB7062; format: functional
Acinetobacter baumannii [41] = assay: as §5; format: functional; remark: listed apart in the source
Acinetobacter baumannii [42] = assay: Antibacterial activity against Acinetobacter baumannii F264 by Etest method; format: functional; procedure, shortened: as §1
Pseudomonas aeruginosa [43] = assay: as §2; format: functional; remark: listed apart in the source
Acinetobacter baumannii [44] = assay: Antibacterial activity against Acinetobacter baumannii by Etest method in presence of 4 ug/ml NAB7071; format: functional
Enterobacter cloacae [45] = assay: Antibacterial activity against Enterobacter cloacae CCUG52947 by Etest method in presence of 4 ug/ml NAB7067; format: functional
Enterobacter cloacae [46] = assay: Antibacterial activity against Enterobacter cloacae ATCC 23355 […] by Etest method in presence of 1 ug/ml NAB7061; format: functional
Pseudomonas aeruginosa [47] = assay: Antibacterial activity against Pseudomonas aeruginosa ATCC 27853by Etest method in presence of 1 ug/ml NAB739; format: functional; procedure, shortened: as §3
Escherichia coli [48] = assay: Antibacterial activity against Escherichia coli IH3080 assessed as reduction in bacterial count at 2 ug/ml using 2 day old compound stock solution; format: functional; design: scale not given: the % may be the effect or the level left

IC50 [1]: 264 µM
SMILES: CCCCCCCC(=O)N[C@H](C(=O)N[C@H](CO)C(=O)N[C@H]1CCNC(=O)[C@H]([C@@H](C)O)NC(=O)[C@H](CCN)NC(=O)[C@H](CCN)NC(=O)[C@H](CC(C)C)NC(=O)[C@@H](Cc2ccccc2)NC(=O)[C@H](CCN)NC1=O)[C@@H](C)O
Activity (V79): Non-toxic

MIC (Klebsiella pneumoniae [2]): 0.25 µg/mL
MIC (Escherichia coli [3]): 12 µg/mL (≈ 16 µM)
MIC (Klebsiella oxytoca [4]): 0.25 µg/mL
MIC (Pseudomonas aeruginosa [5]): 32 µg/mL
MIC (Pseudomonas aeruginosa [6]): 32 µg/mL
MIC (Escherichia coli [7]): 0.5 µg/mL
MIC (Escherichia coli [8]): 0.105 µg/mL
MIC (Serratia marcescens): 96 µg/mL
MIC (Citrobacter freundii): 0.125 µg/mL
MIC (Pseudomonas aeruginosa [9]): 48 µg/mL (≈ 64.2 µM)
MIC (Acinetobacter baumannii [10]): 0.125 µg/mL
MIC (Klebsiella pneumoniae [11]): 12 µg/mL (≈ 16 µM)
MIC (Klebsiella pneumoniae [12]): 1 µg/mL
MIC (Proteus vulgaris): 24 µg/mL
MIC (Enterobacter cloacae [13]): 64 µg/mL (≈ 85.6 µM)
MIC (Klebsiella pneumoniae [14]): 24 µg/mL
MIC (Enterobacter cloacae [15]): 1.5 µg/mL
MIC (Acinetobacter baumannii [16]): 0.094 µg/mL
MIC (Enterobacter cloacae [17]): 0.273 µg/mL
MIC (Klebsiella oxytoca [18]): 0.19 µg/mL
MIC (Acinetobacter baumannii [19]): 2 µg/mL
MIC (Escherichia coli [20]): 16 µg/mL (≈ 21.4 µM)
MIC (Acinetobacter baumannii [21]): 0.5 µg/mL
MIC (Escherichia coli [22]): 0.5 µg/mL
MIC (Escherichia coli [23]): 0.032 µg/mL
MIC (Klebsiella pneumoniae [24]): 0.19 µg/mL
MIC (Escherichia coli [25]): 0.094 µg/mL
MIC (Escherichia coli [26]): 0.25 µg/mL
MIC (Acinetobacter baumannii [27]): 0.5 µg/mL
MIC (Enterobacter cloacae [28]): 0.25 µg/mL
MIC (Pseudomonas aeruginosa [29]): 3 µg/mL
MIC (Escherichia coli [30]): 0.19 µg/mL
MIC (Escherichia coli [31]): 0.047 µg/mL
MIC (Acinetobacter baumannii [32]): 8 µg/mL (≈ 10.7 µM)
MIC (Klebsiella pneumoniae [33]): ≤ 0.141 µg/mL
MIC (Acinetobacter baumannii [34]): 1.5 µg/mL
MIC (Proteus mirabilis): 24 µg/mL
MIC (Acinetobacter baumannii [35]): 0.5 µg/mL
MIC (Enterobacter cloacae [36]): 0.047 µg/mL
MIC (Klebsiella pneumoniae [37]): 2 µg/mL
MIC (Acinetobacter baumannii [38]): 1.5 µg/mL
MIC (Pseudomonas aeruginosa [39]): 16 µg/mL
MIC (Escherichia coli [40]): 1 µg/mL
MIC (Acinetobacter baumannii [41]): 1 µg/mL
MIC (Acinetobacter baumannii [42]): 6 µg/mL (≈ 8.02 µM)
MIC (Pseudomonas aeruginosa [43]): 32 µg/mL
MIC (Acinetobacter baumannii [44]): 0.25 µg/mL
MIC (Enterobacter cloacae [45]): 0.38 µg/mL
MIC (Enterobacter cloacae [46]): 32 µg/mL
MIC (Pseudomonas aeruginosa [47]): 12 µg/mL
SMILES: CC[C@H]1OC(=O)[C@H](C)[C@@H](O[C@H]2C[C@@](C)(OC)[C@@H](O)[C@H](C)O2)[C@H](C)[C@@H](O[C@@H]2O[C@H](C)C[C@H](N(C)C)[C@H]2O)[C@](C)(OC)C[C@@H](C)C(=O)[C@H](C)[C@@H](O)[C@]1(C)O [CLARITHROMYCIN]

SMILES: CCCCCCCC(=O)N[C@H](C(=O)N[C@H](CO)C(=O)N[C@H]1CCNC(=O)[C@H]([C@@H](C)O)NC(=O)[C@H](CCN)NC(=O)[C@H](CCN)NC(=O)[C@H](CC(C)C)NC(=O)[C@@H](Cc2ccccc2)NC(=O)[C@H](CCN)NC1=O)[C@@H](C)O.CS(=O)(=O)[O-].[Na+]
Activity (Escherichia coli [48]): 90%

IC50 [1]: 187 µM
SMILES: CCCCCCCC(=O)N[C@H](C(=O)N[C@@H](CC)C(=O)N[C@H]1CCNC(=O)[C@H]([C@@H](C)O)NC(=O)[C@H](CCN)NC(=O)[C@H](CCN)NC(=O)[C@H](CC(C)C)NC(=O)[C@@H](Cc2ccccc2)NC(=O)[C@H](CCN)NC1=O)[C@@H](C)O (Octanoyl-T[Abu][Dab][Dab][dF]L[Dab][Dab]T; lactam 3-C)
Activity (V79): Non-toxic
